Measured values published in PubChem BioAssay AID1556 (The Scripps Research Institute Molecular Screening Center, 2009).
In all, about 290,000 compounds went through this assay and about 1,300 (0.45%) were called active. The full list was thinned out, with actives kept by preference. Unmarked numbers belong to inactive results.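 Rule for the calls: active = inhibition above the mean plus 3 SD of all compounds in the same screening run (cut at about 4.5% in these data); inactive = the rest.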

Each compound was assayed on metallo-beta-lactamase IMP-1 (Pseudomonas aeruginosa) (assay: IMP-1 metallo-beta-lactamase inhibitors, primary screen, biochemical, epi-absorbance readout, Pseudomonas aeruginosa enzyme (AID 1556;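 note: 0% = IMP-1 with DMSO and 100% = DMSO wells lacking enzyme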)). Settings: purified IMP-1, nitrocefin hydrolysis, epi-absorbance fluorescence; at 5.6 µM; active compounds read high.
Method in brief: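 System: purified recombinant IMP-1 beta-lactamase. Medium: Zinc- and detergent-supplemented HEPES buffer, pH 7.1. Compound: one 5.6 µM dose […]. Schedule: 15 min preincubation plus 25 min reaction at 25 °C. Technique: Epi-absorbance fluorescence, 480 nm excitation, 530 nm emission.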
`CCN1C(=O)C(=Cc2c(C)n(CC(=O)NCC3CCCO3)c3ccccc23)C(=O)N(CC)C1=S` (stereo not given) was tested, and the inhibition was 20% (active). Compound `O=C(O)c1ccccc1NC(=O)C1C2CCC(O2)C1C(=O)O` (stereo not given) has an inhibition of -2.48%. `CCOC(=O)C1SC2(C(F)(F)C(F)F)CC1(O)c1c(c(OC)c3occc3c1OC)O2` (stereo not given) was tested, and the inhibition was -3.5%. `C[N+]12CN3CN(CN(C3)C1)C2` was tested, and the inhibition was 5.56% (active). For `Cc1cccc(OP(=O)(Oc2cccc(C)c2)OC(c2ccccc2)C(F)(F)F)c1` (stereo not given), the inhibition was -4.97%. For `CCCCn1c(=O)c(C(=O)Nc2ccccc2Cl)c(O)c2ccccc21`, the inhibition was -1.42%. `Clc1ccc2nc3c(c(-c4ccccc4)c2c1)CNCC3` showed an inhibition of -2.18%. Compound `Cc1ccc(C)c(NC2=NCCCS2)c1` has an inhibition of -1.87%. In the case of `COc1cc2nc(N3CCN(C(=O)[C@@H]4CCCO4)CC3)nc(N)c2cc1OC`, the inhibition is reported as -4.21%. Compound `CC1(C)C(c2ccccc2)=NC(c2cccnc2)=[N+]1[O-]` has an inhibition of -4.75%.
